Among the data in ChEMBL document CHEMBL2146415, “Antibacterial activities of Groebke-Blackburn-Bienaymé-derived imidazo[1,2-a]pyridin-3-amines” (Bioorg Med Chem, 2012) are MIC and Activity values, retold here.

Assay [1] relates to Staphylococcus aureus. Kind of assay: Bacteriostatic activity against wild type Staphylococcus aureus ATCC 13709 by CLSI broth microdilution method. Type of assay: functional. Summed up: (§1)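 MIC was determined by CLSI broth microdilution in non-cation-supplemented Mueller-Hinton broth, using OD600 0.5 cultures diluted 10-fold and 2-fold compound dilutions, overnight at 37°C, A600 read-out.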
(In general: Broth dilution looks for growth in wells or tubes with falling amounts of substance.)

Assay [2] has as its system Staphylococcus aureus. Kind of assay: Bacteriostatic activity against wild type Staphylococcus aureus ATCC 13709 at 100 ug/mL by CLSI broth microdilution method. The format is functional, organism-based.
The target in assay [3] is T1, Toll-like receptor 7 (Homo sapiens) (UniProt Q9NYK1).
T1 sequence (whole entry): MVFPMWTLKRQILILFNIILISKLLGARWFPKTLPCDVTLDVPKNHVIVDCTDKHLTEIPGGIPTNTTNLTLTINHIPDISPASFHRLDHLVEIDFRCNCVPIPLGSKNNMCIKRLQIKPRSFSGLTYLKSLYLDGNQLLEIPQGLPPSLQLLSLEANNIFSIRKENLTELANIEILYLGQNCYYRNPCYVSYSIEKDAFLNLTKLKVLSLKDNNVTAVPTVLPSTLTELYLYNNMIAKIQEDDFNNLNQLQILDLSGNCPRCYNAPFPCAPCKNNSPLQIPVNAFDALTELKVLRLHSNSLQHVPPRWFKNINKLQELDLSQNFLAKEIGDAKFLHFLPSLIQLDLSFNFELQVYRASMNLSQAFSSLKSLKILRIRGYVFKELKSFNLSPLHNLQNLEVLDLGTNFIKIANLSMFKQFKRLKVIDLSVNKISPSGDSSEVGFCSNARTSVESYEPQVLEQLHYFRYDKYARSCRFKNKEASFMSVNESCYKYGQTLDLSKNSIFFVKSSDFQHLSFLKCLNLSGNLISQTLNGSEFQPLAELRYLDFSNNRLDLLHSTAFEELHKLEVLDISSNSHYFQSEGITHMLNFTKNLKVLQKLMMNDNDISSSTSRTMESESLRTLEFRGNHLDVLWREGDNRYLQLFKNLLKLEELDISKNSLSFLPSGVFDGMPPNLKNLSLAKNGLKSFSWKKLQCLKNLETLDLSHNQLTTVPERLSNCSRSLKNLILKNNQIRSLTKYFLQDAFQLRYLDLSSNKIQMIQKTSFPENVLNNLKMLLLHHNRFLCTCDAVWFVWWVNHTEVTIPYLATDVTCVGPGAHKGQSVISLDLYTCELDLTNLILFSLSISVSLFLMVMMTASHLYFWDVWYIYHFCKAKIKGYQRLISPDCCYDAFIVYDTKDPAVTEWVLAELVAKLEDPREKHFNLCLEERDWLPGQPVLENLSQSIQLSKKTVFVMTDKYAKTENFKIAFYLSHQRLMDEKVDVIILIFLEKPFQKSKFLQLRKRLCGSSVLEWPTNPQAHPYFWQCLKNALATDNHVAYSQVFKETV
Kind of assay: Antagonist activity at TLR7 expressed in HEK293 cells co-transfected with NF-kappaB/sAP gene assessed as inhibition of gardiquimod-induced NF-kappaB activation up to 250 uM by reporter gene assay. Type of assay: functional, cell-based. On the technique in general: In a reporter assay the amount or activity of a reporter protein is the signal.

Assay [4] addresses T1, Toll-like receptor 7 (Homo sapiens). Kind of assay: Agonist activity at human TLR7 expressed in HEK293 cells co-transfected with NF-kappaB/sAP gene assessed as induction of NF-kappaB activation up to 250 uM by reporter gene assay. The format is functional, cell-based.
In assay [5] the test system is Staphylococcus aureus. Kind of assay: Bacteriostatic activity against methicillin resistant Staphylococcus aureus ATCC 33591 by CLSI broth microdilution method. The format is functional.
For assay [6], the system named is Streptococcus pyogenes. Kind of assay: Bacteriostatic activity against Streptococcus pyogenes clinical isolate by CLSI broth microdilution method. Type of assay: functional. In short, it runs like this: as §1
Assay [7] deals with Staphylococcus aureus. Kind of assay: Bactericidal activity against methicillin resistant Staphylococcus aureus ATCC 33591 by broth microdilution method. Type of assay: functional, organism-based. In short, it runs like this:
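MBC by microdilution subculture: 0.5 μL from each well of the parent MIC plate (MRSA ATCC 33591) diluted into 80 μL fresh Mueller-Hinton broth, incubated overnight at 37°C, absorbance read at 600 nm.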

In brackets after ≈: the same amount, converted by molar mass. Activity calls are given as the source filed them. No cut-off for these calls is given here.

As usually defined, the MIC is the lowest concentration found to suppress growth. A low value points to greater potency. In assay [1], `c1ccc2c(-c3nc4ncccn4c3NC3CCCCC3)c3ccccc3cc2c1` returned an MIC of 15.6 µg/mL (≈ 39.8 µM).

For the compound `CC(C)(C)Nc1c(-c2cccc3ccccc23)nc2cnccn12`, the outcome in assay [2], in assay [3] and in assay [4] was inactive.

In the case of `CC(C)Nc1c(-c2c3ccccc3cc3ccccc23)nc2ccccn12`, the minimal inhibitory concentration (MIC) in assay [5] and in assay [1] was 15.6 µg/mL (≈ 44.4 µM) throughout.

Take `CC(C)(C)Nc1c(-c2c3ccccc3c(Cl)c3ccccc23)nc2ccccn12`: in assay [1], the MIC was determined as 7.81 µg/mL (≈ 19.5 µM).

In the case of `c1ccc2c(-c3nc4cnccn4c3NC3CCCCC3)c3ccccc3cc2c1`, the outcome in assay [3] and in assay [4] was inactive. The same compound registered a minimal inhibitory concentration (MIC) in assay [1] of 7.81 µg/mL (≈ 19.9 µM).

Take `CC(C)(C)Nc1c(-c2ccccc2)nc2cnccn12`: the result in assay [2], in assay [3] and in assay [4] was inactive.

Take `c1ccc(-c2nc3ccccn3c2NC2CCCCC2)cc1`: the outcome in assay [2], in assay [3] and in assay [4] was inactive.

`CCCCCNc1c(-c2c3ccccc3cc3ccccc23)nc2ccccn12`: the figures for the MIC in assay [5] and in assay [1] were 7.81 µg/mL (≈ 20.6 µM) and 3.91 µg/mL (≈ 10.3 µM), respectively.

Consider `c1ccc2c(-c3nc4cnccn4c3NC3CCCCC3)cccc2c1`, for which the outcome in assay [2], in assay [3] and in assay [4] was inactive.

As for `Clc1nccn2c(NC3CCCCC3)c(-c3c4ccccc4cc4ccccc34)nc12`, the result in assay [2] was inactive.

In the case of `Cc1cccc(Cl)c1Nc1c(-c2c3ccccc3cc3ccccc23)nc2ccccn12`, the outcome in assay [2] was inactive.

On to `c1ccc(CNc2c(-c3ccccc3)nc3cnccn23)cc1`, for which the result in assay [2], in assay [3] and in assay [4] was inactive.

`c1ccc(CNc2c(-c3ccccc3)nc3ccccn23)cc1`: the outcome in assay [2], in assay [3] and in assay [4] was inactive.

Consider `c1ccc(CNc2c(Cc3ccccc3)nc3ccccn23)cc1`, for which the outcome in assay [2], in assay [3] and in assay [4] was inactive.

For the compound `CC(C)(C)Nc1c(Cc2ccccc2)nc2cnccn12`, the result in assay [2], in assay [3] and in assay [4] was inactive.

Regarding `c1ccc2c(-c3nc4ccccn4c3NC34CC5CC(CC(C5)C3)C4)c3ccccc3cc2c1`, the lowest concentration to inhibit growth in assay [1] (MIC) was 15.6 µg/mL (≈ 35.2 µM).

With `CN(C)CCCNc1ccc2nc(-c3c4ccccc4cc4ccccc34)c(NC(C)(C)CC(C)(C)C)n2c1`, the lowest concentration to inhibit growth in assay [1] (MIC) was 3.91 µg/mL (≈ 7.49 µM).

In assay [1], `CCCCCCCCN(CCCCCCCC)c1c(-c2c3ccccc3cc3ccccc23)nc2ccccn12` returned an MIC of 31.2 µg/mL (≈ 58.5 µM).

Take `CC(C)(C)Nc1c(-c2c3ccccc3cc3ccccc23)nc2ccc(Br)cn12`: inhibition of growth in assay [1] (MIC) required 15.6 µg/mL (≈ 35.2 µM).

With `CC(C)(C)CC(C)(C)Nc1c(-c2cc3ccccc3c3ccccc23)nc2ccccn12`, the MIC in assay [1] worked out at 7.81 µg/mL (≈ 18.5 µM).

For the compound `c1ccc(CNc2c(-c3c4ccccc4cc4ccccc34)nc3ccccn23)cc1`, the outcome in assay [2], in assay [3] and in assay [4] was inactive.

On to `c1ccc(CNc2c(-c3c4ccccc4cc4ccccc34)nc3cnccn23)cc1`, for which the result in assay [2], in assay [3] and in assay [4] was inactive.

Turning to `CC(C)(C)Nc1c(-c2c3ccccc3cc3ccccc23)nc2ccc(NCCCCCCCCN)cn12`, the minimal inhibitory concentration (MIC) in assay [5] worked out at 7.81 µg/mL (≈ 15.4 µM); in assay [1] it was 3.91 µg/mL (≈ 7.7 µM).

In the case of `c1ccc(CNc2c(Cc3ccccc3)nc3cnccn23)cc1`, the result in assay [2], in assay [3] and in assay [4] was inactive.

With `COc1ccc(Nc2c(-c3c4ccccc4cc4ccccc34)nc3ccccn23)cc1`, the outcome in assay [2] was inactive.

For `CC(C)(C)Nc1c(-c2c3ccccc3c(NCCCCCCCCN)c3ccccc23)nc2ccccn12`, the MIC in assay [5] worked out at 15.6 µg/mL (≈ 30.8 µM); in assay [1], 7.81 µg/mL (≈ 15.4 µM).

Take `CC(C)(C)Nc1c(-c2c3ccccc3cc3ccccc23)nc2cnccn12`: the outcome in assay [2], in assay [3] and in assay [4] was inactive.

Regarding `c1ccc(Cc2nc3ccccn3c2NC2CCCCC2)cc1`, the outcome in assay [2], in assay [3] and in assay [4] was inactive.

Take `CC(C)(C)CC(C)(C)Nc1c(-c2c3ccccc3c(Cl)c3ccccc23)nc2ccccn12`: the minimal inhibitory concentration (MIC) in assay [1] was determined as 7.81 µg/mL (≈ 17.1 µM).

For `Nc1c(-c2c3ccccc3cc3ccccc23)nc2ccccn12`, in assay [2], the outcome was inactive.

As for `CC(C)(C)CC(C)(C)Nc1c(-c2cc3cccc4ccc5cccc2c5c43)nc2ccccn12`, in assay [1], it took 15.6 µg/mL (≈ 35.1 µM) to inhibit growth (MIC).

With `c1ccc(CNc2c(-c3cccc4ccccc34)nc3ccccn23)cc1`, the result in assay [3] and in assay [4] was inactive. In addition, 15.6 µg/mL (≈ 44.7 µM) was the least that counted as inhibitory in assay [1] (MIC).

Regarding `c1ccc(Cc2nc3cnccn3c2NC2CCCCC2)cc1`, the result in assay [2], in assay [3] and in assay [4] was inactive.

As for `CC(C)(C)Nc1c(-c2cccc3ccccc23)nc2ccccn12`, the MIC was 31.2 µg/mL (≈ 99.1 µM) in assay [5], less than 10 µg/mL in assay [6] and 62.5 µg/mL (≈ 198 µM) in assay [1]. Also, the result in assay [3] and in assay [4] was inactive.

On to `c1ccc(-c2nc3cnccn3c2NC2CCCCC2)cc1`, for which the outcome in assay [2], in assay [3] and in assay [4] was inactive.

Consider `CC(C)(C)CC(C)(C)Nc1c(-c2c3ccccc3cc3ccccc23)nc2ccc(Br)cn12`, for which the MIC in assay [1] was 15.6 µg/mL (≈ 31.2 µM).

For `CC(C)(C)CC(C)(C)Nc1c(-c2c3ccccc3cc3ccccc23)nc2ccccn12`, the MIC in assay [5] and in assay [1] was 3.91 µg/mL (≈ 9.27 µM) in each case. In addition, in assay [7], the result was inactive.

Take `CCCC(C)Nc1c(-c2c3ccccc3cc3ccccc23)nc2ccccn12` (stereo unspecified): the figures for the minimal inhibitory concentration (MIC) in assay [5] and in assay [1] were 3.91 µg/mL (≈ 10.3 µM) and 7.81 µg/mL (≈ 20.6 µM), respectively.

As to `CC(C)(C)Nc1c(Cc2ccccc2)nc2ccccn12`, the outcome in assay [2], in assay [3] and in assay [4] was inactive.

In assay [1], `CCCCCCCCNc1c(-c2c3ccccc3cc3ccccc23)nc2ccccn12` registered an MIC of 7.81 µg/mL (≈ 18.5 µM).

Regarding `c1ccc(CNc2c(-c3cccc4ccccc34)nc3cnccn23)cc1`, the result in assay [2], in assay [3] and in assay [4] was inactive.

`CN(C)CCCNc1c2ccccc2c(-c2nc3ccccn3c2NC(C)(C)CC(C)(C)C)c2ccccc12`: the minimal inhibitory concentration (MIC) in assay [1] is 3.91 µg/mL (≈ 7.49 µM).

`Nc1cccn2c(NC3CCCCC3)c(-c3c4ccccc4cc4ccccc34)nc12` displayed an MIC in assay [1] of 15.6 µg/mL (≈ 38.4 µM).

As for `CCCCNc1c(-c2c3ccccc3cc3ccccc23)nc2ccccn12`, the MIC came to 7.81 µg/mL (≈ 21.4 µM) in assay [5] and 3.91 µg/mL (≈ 10.7 µM) in assay [1].

Consider `c1ccc2c(-c3nc4ccccn4c3NC3CCCCC3)cccc2c1`, for which the results for the MIC in assay [5] and in assay [1] were 15.6 µg/mL (≈ 45.7 µM) and 7.81 µg/mL (≈ 22.9 µM), respectively. Further, the result in assay [3] and in assay [4] was inactive.

As for `C[Si](C)(C)CNc1c(-c2c3ccccc3cc3ccccc23)nc2ccccn12`, in assay [1], inhibition of growth (MIC) required 15.6 µg/mL (≈ 39.5 µM).

`O=C(Nc1c(-c2c3ccccc3cc3ccccc23)nc2ccccn12)C(F)(F)F`: 62.5 µg/mL (≈ 154 µM) was the least that counted as inhibitory in assay [1] (MIC).

As for `CC(C)(C)CC(C)(C)Nc1c(-c2ccc(-c3ccccc3)cc2)nc2ccccn12`, in assay [2], the outcome was inactive.
